Measurements taken from ChEMBL document CHEMBL1157350, “The structure-activity relationship study on 2-, 5-, and 6-position of the water soluble 1,4-dihydropyridine derivatives blocking N-type calcium channels” (Bioorg Med Chem Lett, 2008).
≈ marks a conversion by molar mass, not a printed value.

Columns and labels:
[1] = Inhibition of voltage-dependent N-type calcium channel in human IMR32 cells assessed as effect on calcium influx; format: cell-based; details: IMR-32
[2] = Aqueous solubility of the compound; format: physicochemical; details: buffer
Summary of the method: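 Aqueous suspension left overnight, centrifuged at 10,000 rpm for 5 min; supernatant diluted and quantified by HPLC.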

Rattus norvegicus = species on record: Rattus norvegicus; assay: Inhibition of voltage-dependent N-type calcium channel in rat superior cervical ganglion neurons assessed as effect on Ba2+ current at holding potential of -60 mV at 10 uM by electrophysiology; format: tissue-based
[3] = biological target: Voltage-gated L-type calcium channel (Rattus norvegicus, UniProt P22002+Q02485+P27732); assay: Inhibition of voltage-dependent L-type calcium channel in rat thoracic aorta ring assessed as effect on high K+ induced contraction by Magnus method; format: tissue-based
[4] = Distribution coefficient, log D of the compound; format: physicochemical; details: octanol/water
Summary of the method: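 Calculated logD at pH 7.4 (PrologD).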

Row | SMILES | IC50 [1] | solubility [2] | inhibition (Rattus norvegicus) | IC50 [3] | logD [4]
1 | COCCOC(=O)C1=C(C)NC(C)=C(C(=O)OC/C=C/c2ccccc2)C1c1cccc([N+](=O)[O-])c1 (stereo unspecified) [CILNIDIPINE] | 1600 nM |  |  |  | 
2 | COC(OC)C1=C(C(=O)OC/C=C/c2ccccc2)C(c2cccc(Cl)c2)C(C(=O)O)=C(C)N1 (stereo unspecified) | 3000 nM | > 15 mg/mL | 85% | 8100 nM | 1.29
3 | COc1ccc(/C=C/COC(=O)C2=C(C(OC)OC)NC(C)=C(C(=O)O)C2c2cccc(Cl)c2)cc1 (stereo unspecified) | 2100 nM |  |  | 540 nM | 
4 | COC(OC)C1=C(C(=O)OC/C=C/c2ccc(C(F)(F)F)cc2)C(c2cccc(Cl)c2)C(C(=O)O)=C(C)N1 (stereo unspecified) | 2000 nM |  |  | 3200 nM | 
5 | COC(OC)C1=C(C(=O)OC/C=C/c2cccc(Cl)c2)C(c2cccc(Cl)c2)C(C(=O)O)=C(C)N1 (stereo unspecified) | 1400 nM |  |  | 1000 nM | 
6 | CC1=C(C(=O)O)C(c2cccc(Cl)c2)C(C(=O)OCCC(c2ccccc2)c2ccccc2)=C(C(F)(F)F)N1 (stereo unspecified) | 1700 nM | 3.5 mg/mL (≈ 6.3 mM) |  |  | 3.51
7 | CC1=NC(C)=C(C(=O)O)C(c2cccc(Cl)c2)/C1=C(\O)OC/C=C/c1ccccc1 (stereo unspecified) | 1000 nM |  |  |  | 
8 | COC(OC)C1=C(C(=O)OC/C=C/c2ccccc2Cl)C(c2cccc(Cl)c2)C(C(=O)O)=C(C)N1 (stereo unspecified) | 1800 nM |  |  | 700 nM | 
9 | COC(OC)C1=C(C(=O)OC/C=C/c2ccc(F)cc2)C(c2cccc(Cl)c2)C(C(=O)O)=C(C)N1 (stereo unspecified) | 1800 nM |  |  | 2000 nM | 
10 | CC1=C(C(=O)O)C(c2cccc([N+](=O)[O-])c2)C(C(=O)OC/C=C/c2ccccc2)=C(C)N1 (stereo unspecified) | 3500 nM |  |  |  | 
11 | COC(OC)C1=C(C(=O)OC/C=C/c2ccc(Cl)cc2)C(c2cccc(Cl)c2)C(C(=O)O)=C(C)N1 (stereo unspecified) | 1700 nM |  |  | 1400 nM | 
12 | CN[C@@H](CC(C)C)C(=O)NCCCC(c1ccc(F)cc1)c1ccc(F)cc1 |  |  | 83% |  | 
13 | CCC1=C(C(=O)OC/C=C/c2ccccc2)C(c2cccc(Cl)c2)C(C(=O)O)=C(C)N1 (stereo unspecified) | 810 nM |  |  | 7 nM | 
14 | CC1=C(C(=O)O)C(c2cccc(Cl)c2)C(C(=O)OC/C=C/c2ccccc2)=C(C#N)N1 (stereo unspecified) | 5800 nM |  |  | 2000 nM | 
15 | COc1ccccc1/C=C/COC(=O)C1=C(C(OC)OC)NC(C)=C(C(=O)O)C1c1cccc(Cl)c1 (stereo unspecified) | 2500 nM | 10.2 mg/mL (≈ 19.8 mM) |  | 5900 nM | 1.2
16 | COc1cccc(/C=C/COC(=O)C2=C(C(OC)OC)NC(C)=C(C(=O)O)C2c2cccc(Cl)c2)c1 (stereo unspecified) | 3000 nM |  |  | 4400 nM | 
17 | COC(OC)C1=C(C(=O)O)C(c2cccc(Cl)c2)C(C(=O)OC/C=C/c2ccccc2)=C(C)N1 (stereo unspecified) | 3900 nM |  |  | 1300 nM | 
